# In the library only some 3.5% were active in any assay of this set; here they are far more common.
# rRNA inh HTS: inhibits bacterial ribosomal RNA function over humanized ribosomes. E. coli WT GFP vs humanized-ribosome RFP mutants, fluorescence, 24 h; active compounds read low; DMSO median 0, no signal -100. GFP signal change (wild-type ribosome), % (concentration not given with the values). 1.6% of 350,000 active. AID 720706;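 active = significant combined selectivity score with lowered wild-type GFP, culture density cut under 30%, mutant RFP and density less affected; inactive = any of these conditions unmet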
# PglD inh: blocks C. jejuni PglD acetyltransferase activity; inhibition, % at 12.5 µM; purified PglD enzyme, DTNB colorimetric CoA detection; AID 602405; 0.098% of 360,000 active; in the data active = inhibition above about 16%, passing the limit was not always enough; inconclusive = no clear call, values can overlap the other calls
# HIV Env fusion: inhibitors of HIV Env-mediated cell fusion; 1.1% of 360,000 active; inhibition, % at 12.3 µM; HeLa-JRFL Env/CEM21 cell fusion, luciferase;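 active = mean replicate inhibition score of at least 50 and every replicate individually at or above 50; inconclusive = only one of the two criteria met; inactive = mean below 50 and not all replicates reaching 50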;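 note: 0% = plate neutral controls and 100% = maraviroc near 300 nM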
# DENV2 CPE rescue: protects cells from dengue virus 2 cytopathic effect; DENV2-infected cells, cytopathic effect rescue, plate reader; CPE inhibition, % at 9.99 µM; 1.7% of 350,000 active; AID 651640; in the data active = CPE inhibition above about 20%, passing the limit was not always enough; inconclusive = no clear call, values can overlap the other calls; tested in BHK-21 cells;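 note: 0% = median of neutral control wells and 100% = median of positive control wells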
# FN deposit inh: fibronectin deposition inhibition. AH1F fibroblasts, Alexa488-fibronectin deposition fluorescence, overnight. inhibition, % at 12.6 µM. 0.086% of 350,000 active. AID 743247;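 active = mean inhibition across replicates of 30% or more, regardless of how many single replicates reach that level; inconclusive = mean under 30% yet at least half of replicates reach 30%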;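 note: positive control wells lacked labelled fibronectin entirely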
#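 Assay system: AH1F fibroblast monolayer, labelled fibronectin deposition. Amount: 10000 cells per well. Also added: labelled fibronectin 24 nM. Compound: single-point pinned compound. Incubation: cell attachment 1 h, compound and FN exposure overnight. Detection: fluorescence after three HBSS washes, excitation 485 nm, emission 525 nm. Read-out: inhibition of fibronectin deposition signal.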
# PGC1a acetyl inh: modulators of PGC1a acetylation | U2OS PGC1a acetylation, AlphaScreen anti-acetyl-lysine; with virally co-expressed GCN5 acetyltransferase | inhibition, % at 15.6 µM | 0.17% of 350,000 active | AID 651687;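 active = every replicate shows inhibition of at least 40%; inconclusive = mean inhibition at least 40% but some replicate below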;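 note: 0% = neutral control wells and 100% = positive control wells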
# Active calls of the source: *; ? = inconclusive; nt = no result shown; ! = not active in a repeat; [ ] = remark or other dose.
SMILES,rRNA inh HTS,PglD inh,HIV Env fusion,DENV2 CPE rescue,FN deposit inh,PGC1a acetyl inh
CC(C)C#Cc1ccc([C@@H]2[C@@H](CO)N3CCCCN(C(=O)c4ccc(F)cc4)C[C@@H]23)cc1,-6,0,nt,12,nt,-3
Cc1noc(C)c1NC(=O)N(C)C[C@@H]1Oc2c(NC(=O)c3ccc(-c4nccs4)cc3)cccc2C(=O)N([C@H](C)CO)C[C@@H]1C,-1,2,nt,33*,-9,-6
O=C(NC(=S)N1CCCCC1)c1csc([N+](=O)[O-])c1,-23*,-4,-28,1,-6,-15
C[C@H]1CN([C@@H](C)CO)C(=O)c2cc(NC(=O)c3ccncc3)ccc2O[C@H]1CN(C)C(=O)Nc1ccccc1,2,1,nt,64*,nt,6
CCOc1ccc(N2C(=O)C(=O)/C(=C(/O)c3ccccc3)C2c2ccccc2[N+](=O)[O-])cc1 (centres undefined),-17*,nt,-5,6,1,nt
CN(C)CCOc1ccc2c(c1)C(=O)C(=Cc1ncc([N+](=O)[O-])n1C)C2,-65,-2,13,11,6,93*
CO[C@H]1CN(C)C(=O)c2cc(NC(=O)Nc3ccccc3Cl)ccc2OC[C@@H](C)NC[C@H]1C,0,-5,-2[16.7 µM],20*,-5,3
CN(C)C(=O)c1ccc(-c2ccc3c(c2)[C@@H]2[C@@H](CCN2C(=O)C2CCC2)[C@H](CO)N3C)cc1,-3,-16,nt,-17,2,9
Nc1nc(SCc2ccccc2)c2ncn(C3OC(CO)C(O)C3O)c2n1 (centres undefined),-6,3,-3,-3,nt,-8
O=[N+]([O-])c1cc(C(F)(F)F)cc([N+](=O)[O-])c1NCCNC(=S)Nc1ccc(Cl)c(Cl)c1,-36,0,57*,-7,-5,6
O=C(NCC[C@@H]1CC[C@H](NS(=O)(=O)c2cccc(F)c2)[C@@H](CO)O1)Nc1cc(F)ccc1F,-8,2,-11[16.7 µM],3,nt,-8
C[C@@H]1CN([C@H](C)CO)C(=O)c2cccc(NS(=O)(=O)c3cn(C)cn3)c2O[C@H]1CN(C)C(=O)Nc1ccc(F)cc1,1,-2,73*[16.7 µM],71*,0,-2
O=C(C[C@H]1CC[C@@H]2[C@H](COC[C@@H](O)CN2Cc2cccc(Cl)c2)O1)NCC1CCCCC1,-4,0,-2[16.7 µM],-2,11,-9
C[C@H](CO)N1C[C@H](C)[C@@H](CN(C)S(=O)(=O)c2ccc(F)cc2)Oc2ccc(N(C)C)cc2C1=O,0,1,nt,0,3,1
CCCn1c(=S)[nH]c2cc(C(=O)N3CCN(C(=O)OCC)CC3)ccc2c1=O,13,-7,-3,2,-6,-13
Cc1ccc(-c2nc(NC(=O)c3cc(C(C)(C)C)nn3C)sc2C)cc1Cl,7,3,0,55*,-6,nt
CCCC#Cc1ccc([C@@H]2[C@@H](C#N)N(C(=O)C3CCCCC3)[C@H]2CO)cc1,-17,1,5[16.7 µM],-15,-11,4
CC(NCC(=O)Nc1cc(S(=O)(=O)N2CCCCCC2)ccc1Cl)c1ccccc1 (centres undefined),-23*,5,31,2,12,nt
O=C(CSc1nc2ccccc2c(=O)n1Cc1ccco1)c1ccc(F)cc1,nt,2,58*,nt,-4,4
COCC(=O)N(C)C[C@H]1Oc2cc(-c3ccc(OC)cc3)ccc2S(=O)(=O)N([C@H](C)CO)C[C@@H]1C,-6,-4,5[16.7 µM],2,nt,10
COc1ccc(CN(C)C[C@H]2Oc3c(NC(=O)Nc4ccc(OC)cc4)cccc3C(=O)N([C@H](C)CO)C[C@@H]2C)cc1,-4,-1,-14[16.7 µM],-4,nt,3
Nc1c(S(=O)(=O)c2ccccc2)cnc2c(-c3ccc(F)cc3)cnn12,nt,1,68*,nt,-6,-13
O=C(Nc1ccccc1)N1CCCCN2[C@H](CO)[C@@H](c3ccc(-c4ccccc4F)cc3)[C@@H]2C1,-54,2,nt,10,nt,-10
COc1ccccc1NC(=O)c1ccc(C(=O)c2ccccc2)o1,-32*,4,9,-1,-8,4
CN1CCN(C(=O)C[C@H]2CC[C@@H]3[C@H](COC[C@H](O)CN3C(=O)Cc3ccccc3)O2)CC1,0,3,17[16.7 µM],20,3,-1
SMILES,rRNA inh HTS,PglD inh,HIV Env fusion,DENV2 CPE rescue,FN deposit inh,PGC1a acetyl inh
COC(=O)C[C@H]1C[C@H]2c3cc(NC(=O)C4CCOCC4)ccc3O[C@H]2[C@H](CO)O1,13,-7,-56,46*,8,1
CC(C)C[C@H]1CN([C@@H](Cc2ccc(O)cc2)CN2CCC[C@H]2CN2C(=O)C(=O)NC[C@@H]2Cc2ccc(O)cc2)C(=O)C(=O)N1CCc1ccccc1,-28*,nt,60*,-1,13,nt
CCCNC(=O)C[C@H]1C[C@H]2c3cc(NC(=O)CN(C)C)ccc3O[C@H]2[C@@H](CO)O1,-2,-1,80*[16.7 µM],-5,-6,-2
C[C@@H]1CCCCO[C@@H](CN(C)CC2CCCCC2)[C@@H](C)CN([C@@H](C)CO)C(=O)c2cc(NC(=O)CCC(F)(F)F)ccc2O1,2,1,-2[16.7 µM],30*,nt,-7
O=C(c1cnccn1)N1CC(=O)N2[C@@H](CO)[C@@H](c3ccc(C#CC4CC4)cc3)[C@@H]2C1,1,nt,nt,6,-6,9
O=C(C1=C[C@@H](c2ccc(C(F)(F)F)cc2)C[C@@H](OCc2ccc(CO)cc2)O1)N1CCOCC1,-8,2,15,25*!,8,-19
CC(=O)c1c(CSc2ccccc2)oc2ccc(O)c(CN(C)C)c12,-1,-7,2,-4,-1,-1
CCc1ccc(NC(=O)C2=CC(c3ccc(OC)c(OC)c3)=NS(=O)(=O)N2C)cc1,-6,-1,56*,1,1,-2
CC[n+]1c(/C=C/N(C)c2ccccc2)oc2ccccc21,-19*,4,19,-1,5,11
CCNC(=O)[C@H]1[C@H](CO)[C@H]2Cn3c(ccc(-c4cccc(OC)c4)c3=O)[C@H]2N1C(=O)NC(C)C,-1,6,nt,31*,nt,-2
CN1C(=O)c2cc(NC(=O)c3cccc(F)c3)ccc2OC[C@H]2O[C@@H](CC(=O)NCC3CC3)CC[C@@H]21,0,nt,nt,-14,8,nt
O=C(NCc1nnc(SCc2ccccc2)n1-c1ccccc1)C12CC3CC(CC(C3)C1)C2,-31*,nt,37,9,4,nt
Cc1ccc(C2C(C(=O)c3cccs3)=C(O)C(=O)N2c2ccc(S(N)(=O)=O)cc2)cc1 (centres undefined),3,nt,-16,3,-7,4
C/C=C/c1ccc([C@H]2[C@@H](CN(C)C(=O)C3CC3)N(C(=O)C3CC3)[C@H]2CO)cc1,0,0,nt,-3,3,-9
CCCN(CCC)C1=CC(=[N+]2CCCC2)CC(C)(C)C1,-47*,nt,48,-3,-2,nt
